# Values joined by “and” are separate entries in the source; they are usually repeats but may differ in a detail not shown here. Equal values may be shown once. Active and inactive are the calls of the source. No cut-off for these calls is given here.
# Tests used:
# [1] = In vitro antimalarial activity against chloroquine-sensitive NF54 strain of Plasmodium falciparum; assay type: functional
# Procedure, shortened: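 Run in quadruplicate with fitted concentration-response curves (R2 ≥0.985). Artemisinin was run as a concurrent control.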
# Mus musculus [2] = assay: In vivo antimalarial activity in mice (Mus musculus) against chloroquine-sensitive Plasmodium berghei N after subcutaneous administration; assay type: functional
# Mus musculus [3] = assay: In vivo antimalarial activity in mice (Mus musculus) against chloroquine-resistant Plasmodium yoelii species. NS after subcutaneous administration; assay type: functional
# Mus musculus [4] = species on record: Mus musculus; assay: Dose at which two mice demonstarted 100% survival and normal expected body weight gain after injecting with compound for 14 days; assay type: functional
# Procedure, shortened: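 Male CD-1/ICR mice in groups of at least 4, given a single intramuscular injection into rear-limb muscle (at most 0.05 mL per site). Test articles were dissolved or suspended at 5% in sesame oil; a vehicle group was included. Doses ranged from 85 to about 400 mg/kg. Survival and body weight gain were followed for 14 days.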
# Mus musculus [5] = assay: In vivo antimalarial activity in mice (Mus musculus) against chloroquine-resistant Plasmodium yoelii species. NS after subcutaneous administration; NA means Inactive at 30 mg/kg/day; assay type: functional, organism-based
Structure (SMILES),IC50 [1],further results
C[C@@]12OC1CC1CC2OO[C@@]1(C)CS(=O)(=O)c1ccccc1 (stereo not given in full),92 nM,–
CC1(O)CCC2CC1OO[C@@]2(C)CS(=O)(=O)c1ccc(F)cc1 (stereo not given in full),49 nM,–
CC1=CCC2CC1OO[C@@]2(C)CSc1ccccc1 (stereo not given in full),940 nM,–
CC1(O)CCC2CC1OO[C@]2(C)CS(=O)(=O)c1ccccc1 (stereo in doubt; 23b),89 nM,–
CC1(O)CCC2CC1OO[C@@]2(C)CS(=O)(=O)c1ccccc1 (stereo in doubt; 23a) [listing 1 of 2 here],55 nM,ED50 (Mus musculus [2]): >30 mg kg-1 5day-1; ED90 (Mus musculus [2]): >30 mg kg-1 5day-1
CC1=CCC2CC1OO[C@@]2(C)CS(=O)(=O)c1ccccc1 (stereo not given in full),360 nM,–
CC1(O)C2CC(CC1OC(=O)c1ccccc1)[C@](C)(CS(=O)(=O)c1ccccc1)OO2 (stereo not given in full),> 2500 nM,–
CC1(O)CCC2CC1OO[C@@]2(C)CS(=O)(=O)c1ccccc1 (stereo in doubt; 26b),95 nM,–
CC(=O)OC1(C)CCC2CC1OO[C@]2(C)C[S+]([O-])c1ccccc1 (stereo not given in full),40 nM and 14 nM,–
COC(=O)CS(=O)(=O)C[C@]1(C)OOC2CC1CCC2(C)O (stereo not given in full),> 2500 nM,–
CC(=O)OC1(C)CCC2CC1OO[C@@]2(C)CS(=O)(=O)c1ccccc1 (stereo in doubt; 39a),17 nM,ED50 (Mus musculus [2]): 3.7 mg kg-1 5day-1; ED90 (Mus musculus [2]): 7.3 mg kg-1 5day-1; ED50 (Mus musculus [3]): 12.5 mg kg-1 5day-1; ED90 (Mus musculus [3]): 28 mg kg-1 5day-1
CCO[C@H]1O[C@@H]2O[C@@]3(C)CC[C@H]4[C@H](C)CC[C@@H]([C@H]1C)[C@@]24OO3 [ARTEMOTIL],–,Dose (Mus musculus [4]): 360 mg/kg; ED50 (Mus musculus [2]): 0.9 mg kg-1 5day-1; ED90 (Mus musculus [2]): 1.4 mg kg-1 5day-1
CC(=O)OC1(C)CCC2CC1OO[C@]2(C)CS(=O)(=O)c1ccccc1 (stereo in doubt; 39b),17 nM,–
COC(=O)CS(=O)(=O)C[C@@]1(C)OOC2CC1CCC2(C)O (stereo not given in full),> 2500 nM,–
CC1(OC/C=C/c2ccccc2)CCC2CC1OO[C@@]2(C)CS(=O)(=O)c1ccccc1 (stereo not given in full),32 nM,–
CC1(O)CCC2CC1OO[C@@]2(C)CS(=O)(=O)c1ccccc1 (stereo in doubt; 23a) [listing 2 of 2 here],–,NA (Mus musculus [5]): Inactive at 30 mg/kg/day
CC(=O)CC(=O)OC1(C)CCC2CC1OO[C@@]2(C)CS(=O)(=O)c1ccccc1 (stereo not given in full),46 nM,–
CC1(O)CCC2CC1OO[C@]2(C)CSC(c1ccccc1)(c1ccccc1)c1ccccc1 (stereo not given in full),72 nM,–
CC(C)=CCOC1(C)CCC2CC1OO[C@@]2(C)CS(=O)(=O)c1ccccc1 (stereo not given in full),35 nM,–
CC(=O)CC(=O)OC1(C)CCC2CC1OO[C@]2(C)CS(=O)(=O)c1ccccc1 (stereo not given in full),73 nM,–
CC(=O)OC1(C)CCC2CC1OO[C@]2(C)CS(=O)(=O)c1ccccc1 (stereo in doubt; 45c),270 nM,–
C[C@@H]1[C@H](OCc2ccc(C(=O)O)cc2)O[C@@H]2O[C@@]3(C)CC[C@@H]4[C@@H](C)CC[C@@H]1[C@]24OO3 [ARTELINIC ACID],–,ED50 (Mus musculus [2]): 6.6 mg kg-1 5day-1; ED90 (Mus musculus [2]): 14 mg kg-1 5day-1
CC1(OC(=O)COc2ccccc2)CCC2CC1OO[C@@]2(C)CS(=O)(=O)c1ccccc1 (stereo not given in full),37 nM,–
CC(=O)OC1(C)CCC2CC1OO[C@]2(C)CS(=O)(=O)c1ccccc1 (stereo in doubt; 45a),20 nM,–
CC(=O)OC1(C)CCC2CC1OO[C@@]2(C)CS(=O)(=O)c1ccccc1 (stereo in doubt; 45d),220 nM,–
CC1(O)CCC2CC1OO[C@@]2(C)CSC(c1ccccc1)(c1ccccc1)c1ccccc1 (stereo not given in full),150 nM,–

# Source: ChEMBL document CHEMBL1144930, “A short synthesis and biological evaluation of potent and nontoxic antimalarial bridged bicyclic beta-sulfonyl-endoperoxides” (J Med Chem, 2003)
